Experimental data reported in PubChem BioAssay AID492981 (Johns Hopkins Ion Channel Center, 2010).
Inconclusive results are not listed. Active and inactive are the calls of the source.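 Rule for the calls: active = compound whose replicate-averaged normalized fluorescence ratio fell more than 5 SD below the agonist-stimulated control mean; inactive = the rest, inconclusive results apart.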

Each molecule was assayed against Short transient receptor potential channel 6 (Mus musculus) (UniProt Q61143) (assay: mouse TRPC6 channel blockers, analog testing – HEK293 cells, membrane potential dye, single concentration, selectivity assay for selective TRPC4 inhibitor project, SAR follow-up (AID 492981)). Details: membrane potential dye fluorescence, at 10 µM, stronger effect = higher value.
Sequence of Short transient receptor potential channel 6 (Mus musculus) (Q61143 whole entry, looked up): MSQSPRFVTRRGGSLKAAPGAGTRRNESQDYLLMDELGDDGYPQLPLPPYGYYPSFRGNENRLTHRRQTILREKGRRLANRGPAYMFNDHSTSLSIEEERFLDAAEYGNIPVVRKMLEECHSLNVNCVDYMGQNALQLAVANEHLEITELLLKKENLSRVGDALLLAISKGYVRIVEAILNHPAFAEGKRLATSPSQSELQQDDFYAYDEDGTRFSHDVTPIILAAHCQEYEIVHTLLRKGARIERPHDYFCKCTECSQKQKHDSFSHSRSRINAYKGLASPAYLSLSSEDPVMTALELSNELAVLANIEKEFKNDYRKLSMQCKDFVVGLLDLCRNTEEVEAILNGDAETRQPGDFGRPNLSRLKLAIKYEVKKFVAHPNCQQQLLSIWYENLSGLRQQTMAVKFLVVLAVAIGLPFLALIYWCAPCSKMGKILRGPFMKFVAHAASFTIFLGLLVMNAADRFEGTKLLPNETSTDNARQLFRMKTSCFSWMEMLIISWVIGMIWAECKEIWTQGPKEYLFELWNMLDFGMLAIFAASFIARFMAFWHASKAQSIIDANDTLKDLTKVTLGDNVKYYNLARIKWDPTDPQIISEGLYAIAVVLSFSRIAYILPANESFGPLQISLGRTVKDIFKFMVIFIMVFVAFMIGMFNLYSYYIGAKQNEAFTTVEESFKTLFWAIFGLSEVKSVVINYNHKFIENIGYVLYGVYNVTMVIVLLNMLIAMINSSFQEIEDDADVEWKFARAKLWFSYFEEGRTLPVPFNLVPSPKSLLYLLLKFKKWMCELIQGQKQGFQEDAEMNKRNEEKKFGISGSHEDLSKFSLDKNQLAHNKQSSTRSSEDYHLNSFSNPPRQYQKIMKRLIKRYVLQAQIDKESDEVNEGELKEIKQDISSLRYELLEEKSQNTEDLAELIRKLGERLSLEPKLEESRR
Outline: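 assay system = HEK293 cells expressing mouse TRPC6 channel | probe or stimulus = ECmax acetylcholine | incubation = 45 min dye loading, 110 s compound preincubation | detection = membrane potential dye fluorescence, kinetic | read-out basis = percent inhibition of integrated fluorescence ratio, normalized to positive controls | replicates = at least duplicate wells per compound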

Row | Compound | inhibition
1 | c1ccc(-c2cc(N3CCCC3)nc3ccccc23)cc1 | 2.24% (inactive)
2 | CCc1ccc2nc(N3CCCCC3)cc(C)c2c1 | 13.6% (inactive)
3 | Cc1ccnc(N2CCCC2)c1 | -27.6% (inactive)
4 | FC(F)(F)c1cc(N2CCCC2)nc2ccccc12 | 11.5% (inactive)
5 | Cc1cc(N2CC(C)CC(C)C2)nc2ccccc12 (stereo not drawn) | 16.4% (inactive)
6 | Cc1ccnc(N2CCCC2)n1 | -6.71% (inactive)
7 | Cc1cc(N2CCCCC2)nc2ccc(F)cc12 | 3.78% (inactive)
8 | Cc1ccnc(N2CCCCC2)n1 | -9.81% (inactive)
9 | Cc1ccnc(N2CCCCC2)c1 | -2.93% (inactive)
10 | Cc1cc(N(C)CCN(C)C)nc2ccccc12 | 18.1% (inactive)
11 | Cc1cc(N2CCCC2)nc2c(C)cccc12 | 33.9% (inactive)
12 | Cc1cc(N2CCNCC2)nc2ccccc12 | 37.2%
13 | Cc1cc(N2CCN(C)CC2)nc2ccccc12 | 2.9% (inactive)
14 | CCN(CC)c1cc(C)c2ccccc2n1 | 9.79% (inactive)
15 | Cc1cc(N2CCOc3ccccc32)nc2ccccc12 | 13.7% (inactive)
16 | Cc1cc(N2CCCCC2)nc2c(C)cccc12 | 3.23% (inactive)
17 | FC(F)(F)c1cc(N2CCCCC2)nc2ccccc12 | -6.62% (inactive)
18 | COCCN(C)c1cc(C)c2ccccc2n1 | 22.2% (inactive)
19 | c1ccc(-c2cc(N3CCCCC3)nc3ccccc23)cc1 | 19.4% (inactive)
20 | Cc1ccc2nc(N3CCCCC3)cc(C)c2c1 | 37.5% (inactive)

The remaining lines, values ahead:

Row | inhibition | Compound
21 | 6.28% (inactive) | Cc1cc(N2CCN(c3ncccn3)CC2)nc2ccccc12
22 | 26.7% | Cc1cc(N2CCCC(O)C2)nc2ccccc12 (stereo not drawn)
23 | 47.6% | Cc1cc(N2CCC[C@@H]2C)nc2ccccc12
24 | 61.2% | Cc1cc(N2CCN(c3ccncc3)CC2)nc2ccccc12
25 | 13.6% (inactive) | Cc1cc(N2CCC(C)CC2)nc2ccccc12
26 | 44.8% | Cc1cc(N2CCC(N3CCOCC3)CC2)nc2ccccc12
27 | 42.7% | Cc1cc(N2CCCCC2)nc2ccccc12
28 | 15.5% (inactive) | COc1ccc(N2CCN(c3cc(C)c4ccccc4n3)CC2)cc1
29 | 14.3% (inactive) | Cc1cc(N2CCN(CC3CCCO3)CC2)nc2ccccc12 (stereo not drawn)
30 | 11.7% (inactive) | COc1ccccc1N1CCN(c2cc(C)c3ccccc3n2)CC1
31 | 2.35% (inactive) | Cc1cc(N2CCOCC2)nc2ccccc12
32 | 57.9% | Cc1cc(N2CCCC2)nc2ccccc12
33 | 0.71% (inactive) | Cc1cc(N2CCN(c3ccccc3C#N)CC2)nc2ccccc12
